Screening results: PubChem, several laboratories
Hits are enriched below; roughly 1.1% of the tested compounds scored in any of these assays.
Tb MetRS inh = blocks T. brucei methionyl-tRNA synthetase activity; AID 624268; actives 0.4% (n = 360,000); purified T. brucei MetRS, ATP depletion, Kinase-Glo luminescence; inhibition, % at 11.9 µM;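 active means inhibition above a per-plate cutoff of the control wells' mean inhibition plus 3 SD, cut at about 5.5% in these data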;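 further: 0% = DMSO wells median and 100% = median of wells with control inhibitor compound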
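Material: T. brucei methionyl-tRNA synthetase, purified; reagent: substrates ATP, L-methionine and bulk Escherichia coli tRNA; dosing: 11.9 µM single point; timing: 15 min plus 2 h at 25 °C; detection: luminescence of leftover ATP; evaluation: % inhibition; control set: DMSO-only wells as low control; replicates: singlicate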
MT1-MMP act inh = inhibitors of human MT1-MMP activation; actives 0.061% (n = 360,000); AID 651647; HT1080 RFP-PRO-GFP cells, GFP/RFP ratio fluorescence, overnight; percent of plate control window, DMSO zero; GFP/RFP ratio change, % at 20 µM;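 active means GFP/RFP ratio change of at least 30% with cell ATP level not reduced by more than half and red fluorescence within 50% of control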
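Assay system: HT1080 RFP-PRO-GFP cells | Dosing: 20 µM single dose, 1% DMSO | Incubation: Cells overnight before dosing, compound overnight, 37 °C, 5% CO2 | Evaluation: GFP/RFP fluorescence ratio | Control set: DMSO-only wells and HT1080 RFP-L50D-GFP cell wells as references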
SKN-1 block = inhibitors of C. elegans SKN-1. C. elegans VP596 Pgst-4::GFP/RFP ratio, acrylamide-induced, 24 h. inhibition, % at 21.8 µM. actives 0.49% (n = 360,000);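 active means interference check ratio from 0.5 to 1.5 plus GFP to RFP signal ratio inhibition reaching or exceeding a fixed threshold, cut at about 30% in these data, passing the limit was not always enough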
GC-B act = GC-B (human) receptor activation; HEK293-GC-B cells, CNP EC30, cGMP TR-FRET; 0% at EC30 CNP, 100% saturating CNP; actives 0.11% (n = 370,000); activation, % at 10 µM; P20594;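 active means activation at 10 µM reaching about 35% in either raw or pattern-adjusted values, limit read from the data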
NPR1 activator = GC-A (human) enzyme activation; P16066; HEK293 GC-A cells, cGMP TR-FRET, EC30 ANP; 0% at EC30 ANP, 100% saturating ANP; activation, % at 10 µM; actives 0.14% (n = 370,000); AID 1671463; in the data active means activation above about 40%
Bfl-1 A1 inh = inhibitors of the anti-apoptotic protein A1, read as caspase activation; MEF A1-2A-BIM cells, Caspase-Glo 3/7 luminescence, 3 h; percent of clofoctol response, vehicle zero; caspase activation, % (no concentration beside the values); actives 0.066% (n = 330,000);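 active means over half of replicate activation scores above 10%, or exactly half above 10 with the replicate mean above 10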
* = called active by the depositor; / = no result given.

SMILES	Tb MetRS inh	MT1-MMP act inh	SKN-1 block	GC-B act	NPR1 activator	Bfl-1 A1 inh
O=S(=O)(c1ccc2ccccc2c1)N1Cc2cc(Br)ccc2-n2nncc2C1	/	/	/	-10	-17	/
COc1ccc(CCNC2CCCCC2)cc1	-1	-2	-5	0	0	1
C[C@@H]1CNCCN1c1ccc(N2CC[C@H](O)C2)c(C#N)c1	/	/	/	1	-2	/
CCN(CC)c1ccc(/C=C2\C(=O)NC(=O)N(Cc3ccco3)C2=O)cc1	-1	-35	48*	2	15	0
CCOC(=O)C1=C(N)OC2=C(C(=O)CCC2)[C@]12C(=O)N(CC(N)=O)c1ccccc12	-1	1	-1	2	-2	1
C=CCN1C(=O)C2(C(C(=O)OCC)=C(N)Oc3ccccc32)C2=C1CCCC2=O (stereo not drawn)	0	5	37*	-4	1	0
COc1ccc(C[C@H]2NC[C@H](O)[C@H]2OC(C)=O)cc1	-2	-45	7	3	0	7.5*
OCC[n+]1c2ccccc2nc2ccc(N3CCOCC3)cc21	-1	11	38*	-18	-28	-1
C=CCn1c(C)c(C=C2C(=O)NC(=O)NC2=O)c2ccccc21	-1	2	40*	2	0	-1
CO[C@H]1CC=C2CCN3CCC4=C(CC(=O)OC4)[C@]23C1	0	1	7	7	1	-1
Cc1ccccc1N1C(=O)NC(=O)/C(=C/c2ccc(N3CCOCC3)o2)C1=O	-1	-48	19	-3	1	0
COc1ccccc1N1CCN(Cc2ccc(F)cc2)CC1	0	2	7	1	3	0
COc1ccc(-n2c(O)c(/C=C3\C=Nc4ccc(Br)cc43)c(=O)[nH]c2=O)c(OC)c1	-1	3	-16	24	31	-1
Cc1ccc(OC(=O)N(C)C[C@@H]2OCc3ccccc3-c3c(n(C)c4ccccc34)C(=O)N([C@H](C)CO)C[C@H]2C)cc1	/	/	/	1	-3	/
COc1ccc(CN2CCCC(C(=O)c3cccc(Cl)c3)C2)cc1 (stereo not drawn)	-1	-1	43*	-6	1	0
CCOC(=O)c1c(C)n(Cc2ccc(F)cc2)c2ccc(O)cc12	0	6	-2	7	67*	-1
Cn1cc(C=C2C(=O)NC(=O)NC2=O)c2ccccc21	0	-8	-4	-12	-5	1
COc1ccc(-n2c(O)c(/C=C3\C=Nc4ccc(Br)cc43)c(=O)[nH]c2=O)cc1	0	-5	2	30	41*	-2
O=C1NC2C(=CC(O)C(O)C2O)c2cc3c(c(O)c21)OCO3 (stereo not drawn)	0	-38	55*	5	4	/
CC(C)(C)c1cc(C=C(C#N)C#N)cc(C(C)(C)C)c1O	-1	5	42*	11	16	0
O=C1NCN(c2ccccc2)C12CCN(C(c1ccccc1)c1nnnn1C1CCCC1)CC2 (stereo not drawn)	0	-1	2	-1	-7	/
COC(=O)c1c(C)n(Cc2ccc3c(c2)OCO3)c2ccc(O)cc12	0	-2	-1	22	78*	0
CC(=O)OC1(c2ccccc2)CCN(C)CC1(C)C (stereo not drawn)	-1	-2	3	1	-4	1
CCOC(=O)c1c(C)n(Cc2ccc3c(c2)OCO3)c2ccc(O)cc12	-2	-10	-10	28	79*	0
COc1ccc(CN2CCN(c3ccccc3F)CC2)cc1O	0	-2	46*	-5	0	-1
SMILES	Tb MetRS inh	MT1-MMP act inh	SKN-1 block	GC-B act	NPR1 activator	Bfl-1 A1 inh
Cc1ccccc1N1C(=O)NC(=O)/C(=C\c2cc(Br)c(N3CCOCC3)o2)C1=O	0	-123	38*	-1	-4	0
O=C1NC2C(=CC(O)C(O)C2O)c2cc3c(cc21)OCO3 (stereo not drawn)	0	-42	40*	-2	8	/
CCCCN1C(=O)/C(=C/c2ccc(N(C)C)cc2)C(=O)N(Cc2ccco2)C1=O	0	-63	40*	5	4	1
COc1cc(/C=C/c2nc3ccccc3c(=O)n2-c2ccccc2O)ccc1O	1	-68	14	22	11	0
CC(=O)O[C@@H]1/C=C/[C@](C)(O)C[C@@H](C)C/C=C/[C@H]2[C@@H]3O[C@]3(C)[C@@H](C)[C@H]3[C@H](Cc4ccccc4)NC(=O)[C@@]312	-1	12	12	/	/	6.4*
C=C(C)[C@@]12OC3(c4ccccc4)O[C@@H]1C1[C@@H]4O[C@]4(CO)[C@@H](O)[C@]4(O)C(=O)C(C)=C[C@H]4[C@@]1(O3)[C@H](C)[C@H]2OC(=O)/C=C/C=C/c1ccccc1 (stereo partly drawn)	-1	-18	70*	/	/	0
COc1cc(N2CCOCC2)ccc1/C=C1\C(=O)NC(=O)N(C2CCCCC2)C1=O	0	1	50*	5	4	-2
CC(=O)N(C)CC#CCN1CCC(O)CC1	0	-3	5	4	-2	0
CCOC(=O)c1c(C)n(Cc2ccco2)c2ccc(O)cc12	0	0	-10	-2	50*	1
N#CC(C#N)=Cc1ccc(O)c(O)c1	-2	0	-23	4	-5	0
O=C1NC2C(O)C(O)C(O)C(O)C2c2cc3c(c(O)c21)OCO3 (stereo not drawn)	0	-41	32	0	6	/
O=C1NC(=O)C(=Cc2ccc(SC3CCCCC3)o2)C(=O)N1	0	0	5	17	55*	0
COc1cc(/C=C/c2nc3ccccc3c(=O)n2-c2cccc(O)c2)ccc1O	0	-166	7	49*	24	0
CCN(CC)c1ccc(/C=C2/C(=O)NC(=O)N(CC3CCCO3)C2=O)cc1 (stereo not drawn)	0	-25	52	8	19	-1
C[C@@H]1CNCCN1c1ccc(N2CC[C@@H](O)C2)c(C#N)c1	/	/	/	2	-1	/
O=C(Cn1cc(C(=O)c2ccccc2F)c2ccccc21)NC1CC1	2	1	8	-3	0	0
O=C1NC(=O)C(=Cc2ccc(-c3cc(Cl)ccc3[N+](=O)[O-])o2)C(=O)N1	1	-92	-1	17	50*	/
CC/C(=N\Nc1cccc2ccccc12)c1c(O)[nH]c(=O)[nH]c1=O	0	-6	9	-10	-15	0
